From publication PMC10149104 (Journal of medicinal chemistry, 2023)
Where a SMILES comes first, the peptide text is derived from it.

Assays:
[1] = Stability in cell culture supernatants; type: in vitro ADME
How it was run: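 Test compounds are incubated in conditioned medium collected from MV4;11 cultures for 24 h at 37 °C. Intact compound and the free acid product are then quantified by LC/MS, with species identified by retention time. Values are means ± SEM of three biological replicates.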

[2] = system: DOX-inducible CARD8 E274R mutant THP-1 cells; assay: CARD8 E274R mutant NT degradation assay in CARD8^−/− THP-1 cells; type: cell-based, human; conditions: DOX 100 ng/mL 16 h; VbP 10 μM, CQ31/CQ80 20 μM, VP-OMe 1 mM, MeBs 10 μM; 6 h
How it was run: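 Parental CARD8-knockout THP-1 cells carry a stably integrated doxycycline-inducible CARD8 E274R construct. Cells are grown in RPMI 1640 with L-glutamine and 10% FBS at 37 °C in 5% CO2. They are induced with or without DOX (100 ng/mL, 16 h), then exposed to test compounds for 6 h.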

[3] = molecular target: CARD8-DPP9 ternary complex in HEK 293T^CASP1+GSDMD cells (Homo sapiens, UniProt Q86TI2); assay: dTAG-based CARD8-DPP9 ternary complex disruption assay; type: cell-based; conditions: dTAG-13 500 nM; VbP 10 μM, CQ31 20 μM, CQ80 20 μM, VP-OMe 1 mM; 6 h; LDH release
[4] = system: THP-1 cells; assay: LDH release and GSDMD cleavage in knockout THP-1 cells; type: cell-based, human; conditions: 20 μM, 24 h
[5] = system: human resting T cells; assay: GSDMD cleavage in human resting T cells; type: cell-based; conditions: 20 μM, 24 h
How it was run: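 Primary human T cells (>90% purity by flow cytometry) are thawed in RPMI-1640 with 10% FBS and cultured with 30 U/mL IL-2. Cells receive test compound for 24 h, then are washed twice in PBS and lysed by sonication. Protein is normalized before SDS-PAGE, and blots are probed with an anti-GSDMD rabbit polyclonal and imaged by infrared fluorescence.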

[6] = system: MV4;11, OCI-AML2, and THP-1 cells; assay: LDH release and GSDMD cleavage immunoblot in WT and CARD8^−/− cells; type: cell-based, human; conditions: 20 μM, 24 h, but not CARD8^−/−
[7] = system: N/TERT-1 immortalized keratinocytes; assay: CTG cell viability in N/TERT-1 keratinocytes; type: cell-based, human; conditions: VbP 10 μM, CQ compounds 20 μM, 24 h
How it was run: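 N/TERT-1 keratinocytes are grown in keratinocyte serum-free medium with 1× penicillin/streptomycin, bovine pituitary extract (25 μg/mL) and EGF (0.2 ng/mL) at 37 °C in 5% CO2. Plating density is 2000 cells/well in 384-well plates, with compound added by pin tool. After 24 h, CellTiter-Glo reagent is added, plates are shaken 2 min, held 10 min at 25 °C, and luminescence is read. Values are means ± SEM of three biological replicates.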

[8] = system: BMDMs from C57BL/6J mice and RAW264.7 cells; assay: LDH release and GSDMD cleavage in mouse BMDMs and RAW264.7 cells; type: cell-based; conditions: VbP 10 μM, CQ31/CQ80 20 μM, 24 h
How it was run: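 BMDMs: bone marrow is collected from femurs and tibias of 7–12-week-old C57BL/6J mice, strained (70 μm) and RBC-lysed. Cells are cultured 6 days at 37 °C in DMEM with 10% FBS and 15–20% L-cell medium, then replated. RAW264.7 cells are grown in DMEM with 10% FBS and seeded at 5 × 10^5 per well in 12-well plates. Both receive compound for 24 h. LDH is read relative to a Triton X-100 lysis control, and immunoblots use an anti-mouse GSDMD rabbit monoclonal. RAW264.7 data are means ± SEM, n = 3.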

[9] = system: MV4;11 cells; assay: PI uptake in MV4; type: cell-based, human; conditions: 6.25 μM; WT, CASP1^−/−, CARD8^−/− cells
How it was run: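 MV4;11 cells (WT, CASP1−/− or CARD8−/−) were plated at 2 × 10^4 cells/well in 384-well format in RPMI and treated with test compound (6.25 μM) for 6 h before PI uptake monitoring. PI was added at 10 μM final. Fluorescence (Ex/Em 535/617 nm) was read every 5 min at 37 °C, baseline-corrected to DMSO vehicle and normalised to maximum response.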

[10] = system: OCI-AML2 cells; assay: CTG cell viability in WT and CARD8^−/− OCI-AML2 cells; type: cell-based, human; conditions: 24 h
How it was run: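 Test compound was added by pintool at various concentrations to OCI-AML2 cells (WT or CARD8−/−) plated at 2000 cells/well in 384-well format, in RPMI 1640 with L-glutamine and 10% FBS. Cells were incubated for 24 h at 37 °C in 5% CO2. CellTiter-Glo was then added, plates were shaken for 2 min and held at 25 °C for 10 min, and luminescence was read.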

[11] = system: OCI-AML2 cells; assay: PI uptake in OCI-AML2 cells; type: cell-based, human; conditions: 6.25 μM, compared to CQ31
How it was run: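 OCI-AML2 cells (2 × 10^4 per well, 384-well, RPMI) are treated with 6.25 μM compound, with PI added at 10 μM final. PI fluorescence (Ex/Em 535/617 nm) is recorded at 37 °C every 5 min over 6 h. Signals are baseline-corrected to DMSO vehicle and normalized to the maximum response. Values are means ± SEM of three biological replicates.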

[12] = molecular target: recombinant XPNPEP1 (Homo sapiens, UniProt Q9NQW7); assay: Inhibition of recombinant XPNPEP1, H-Lys; type: biochemical; conditions: for XPNPEP1 inhibition (in words): recombinant XPNPEP1
[13] = system: MV4;11 CASP1^−/− cells; assay: CellTiter-Glo cell viability, CASP1 knockout MV4; type: cell-based, human; conditions: for Cell death independent of CASP1 in MV4;11 cells (in words): WT and CASP1^−/− MV4;11, CTG, 24 h
How it was run: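 CASP1-knockout MV4;11 cells (generated previously) are grown alongside wild type in RPMI 1640 with 10% FBS at 37 °C in 5% CO2. Cells are plated at 2000 per well in 384-well plates and dosed by pin tool in three-fold dilutions, topping at 100 μM (down to 15.2 nM) or 10 μM (down to 1.5 nM). After 24 h, CellTiter-Glo luminescence is read (2 min shake, 10 min at 25 °C). IC50 values are means ± SEM of three biological replicates.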

[14] = molecular target: T1, recombinant human PEPD (Homo sapiens, UniProt P12955); assay: Inhibition of recombinant PEPD, alanine release assay; type: biochemical
T1 sequence (P12955 1-493): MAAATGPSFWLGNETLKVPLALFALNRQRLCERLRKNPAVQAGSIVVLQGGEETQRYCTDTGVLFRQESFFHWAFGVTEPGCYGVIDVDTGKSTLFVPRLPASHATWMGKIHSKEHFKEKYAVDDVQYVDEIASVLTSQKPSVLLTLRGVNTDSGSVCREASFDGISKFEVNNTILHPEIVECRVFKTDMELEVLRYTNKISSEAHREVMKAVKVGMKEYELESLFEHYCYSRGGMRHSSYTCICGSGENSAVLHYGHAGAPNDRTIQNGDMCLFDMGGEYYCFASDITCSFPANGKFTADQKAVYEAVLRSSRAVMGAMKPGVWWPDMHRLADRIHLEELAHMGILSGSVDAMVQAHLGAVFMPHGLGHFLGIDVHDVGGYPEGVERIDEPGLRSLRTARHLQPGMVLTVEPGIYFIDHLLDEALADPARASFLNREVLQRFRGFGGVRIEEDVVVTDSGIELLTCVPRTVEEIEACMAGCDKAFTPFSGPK

[15] = system: MV4;11 WT cells; assay: CellTiter-Glo cell viability, WT MV4; type: cell-based, human; conditions: CTG, 24 h

Sequence of recombinant XPNPEP1 (Q9NQW7 whole entry): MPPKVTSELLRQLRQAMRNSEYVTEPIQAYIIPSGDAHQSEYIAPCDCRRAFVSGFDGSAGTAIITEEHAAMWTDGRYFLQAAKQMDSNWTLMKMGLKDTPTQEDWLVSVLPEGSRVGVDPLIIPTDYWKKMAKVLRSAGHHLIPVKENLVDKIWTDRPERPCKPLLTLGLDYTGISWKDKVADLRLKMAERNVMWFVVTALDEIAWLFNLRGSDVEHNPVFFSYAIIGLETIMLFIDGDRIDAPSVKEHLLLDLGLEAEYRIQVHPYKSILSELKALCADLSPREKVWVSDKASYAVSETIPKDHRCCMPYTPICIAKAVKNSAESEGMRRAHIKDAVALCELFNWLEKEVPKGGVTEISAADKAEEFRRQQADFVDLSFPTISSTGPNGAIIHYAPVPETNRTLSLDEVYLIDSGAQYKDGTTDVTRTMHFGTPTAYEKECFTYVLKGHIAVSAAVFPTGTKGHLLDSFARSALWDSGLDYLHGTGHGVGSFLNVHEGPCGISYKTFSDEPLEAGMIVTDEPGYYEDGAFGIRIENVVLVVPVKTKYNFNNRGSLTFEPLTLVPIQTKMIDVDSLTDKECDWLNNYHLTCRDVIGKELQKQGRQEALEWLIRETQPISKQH
Sequence of CARD8-DPP9 ternary complex in HEK 293T^CASP1+GSDMD cells (Q86TI2 whole entry, one chain of several): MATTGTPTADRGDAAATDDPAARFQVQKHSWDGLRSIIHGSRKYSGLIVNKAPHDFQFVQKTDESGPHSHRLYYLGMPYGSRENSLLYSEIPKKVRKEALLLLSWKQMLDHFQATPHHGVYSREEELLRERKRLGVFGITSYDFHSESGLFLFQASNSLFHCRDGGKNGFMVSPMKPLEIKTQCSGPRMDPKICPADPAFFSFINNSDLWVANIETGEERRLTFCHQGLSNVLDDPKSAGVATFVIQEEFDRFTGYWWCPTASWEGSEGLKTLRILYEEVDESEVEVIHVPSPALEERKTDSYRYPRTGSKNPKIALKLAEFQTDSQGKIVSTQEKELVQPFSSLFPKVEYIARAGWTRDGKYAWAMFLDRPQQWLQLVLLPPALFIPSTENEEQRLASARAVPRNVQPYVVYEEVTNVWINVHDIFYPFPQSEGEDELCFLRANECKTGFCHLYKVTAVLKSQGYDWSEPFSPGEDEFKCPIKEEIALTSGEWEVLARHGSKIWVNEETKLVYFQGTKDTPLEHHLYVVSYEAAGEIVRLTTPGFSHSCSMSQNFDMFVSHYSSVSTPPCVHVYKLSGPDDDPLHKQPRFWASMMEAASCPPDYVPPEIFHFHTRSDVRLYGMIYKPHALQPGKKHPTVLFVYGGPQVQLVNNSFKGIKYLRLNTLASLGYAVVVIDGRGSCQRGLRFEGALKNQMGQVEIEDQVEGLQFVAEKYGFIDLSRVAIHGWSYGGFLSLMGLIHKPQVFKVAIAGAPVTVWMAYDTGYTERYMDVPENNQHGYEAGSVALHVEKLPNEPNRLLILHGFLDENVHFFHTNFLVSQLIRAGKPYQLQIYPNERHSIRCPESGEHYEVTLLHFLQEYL

## CC(C)C[C@H](NC(=O)[C@@H]1CCCN1C(=O)[C@@H](O)[C@H](N)CC(C)C)C(=O)NCCc1ccccc1 [CQ116, (S)-1-((2S,3R)-3-Amino-2-hydroxy-5-methylhexanoyl)-N-((S)-4-methyl-1-oxo-1-(phenethylamino)pentan-2-yl)pyrrolidine-2-carboxamide]
[1]
  Stability in cell culture supernatants (in words): completely stable

## COC(=O)[C@@H]1CCCN1C(=O)[C@@H](N)C(C)C [VP-OMe, reference compound] (H-Val-Pro-OMe)
[2]
  Additional cell death in CARD8 E274R assay (NT degradation): did not cause substantially more death
[3]
  Pyroptosis after dTAG-13 treatment (ternary complex destabilization): induce more pyroptosis after dTAG-13 treatment

## COC(=O)[C@H](CC(C)C)NC(=O)[C@@H]1CCCN1C(=O)[C@@H](O)[C@H](N)CC(C)C [CQ80, Methyl ((2S,3R)-3-Amino-2-hydroxy-5-methylhexanoyl)-l-prolyl-l-leucinate]
[4]
  Sensitivity of PEPD and XPNPEP1 single knockout THP-1 cells: sensitive
  Sensitivity of PEPD/XPNPEP1 double knockout THP-1 cells: completely resistant
[4]; LDH release and GSDMD cleavage
  Pyroptosis in DPP8/9^−/− THP-1 cells: neither CQ80 nor CQ31 induced any additional pyroptosis
[5]
  GSDMD cleavage in human resting T cells: induced GSDMD cleavage
[6]
  LDH release and GSDMD cleavage: induced lactate dehydrogenase (LDH) release and GSDMD cleavage
[7]
  Cell death in N/TERT-1 keratinocytes (human NLRP1 activation): does not activate
[8]
  Pyroptosis in mouse BMDMs and RAW264.7 cells (rodent NLRP1 activation): does not activate
[9]
  PI uptake in MV4;11 cells: induced PI uptake in WT but not CASP1^−/− or CARD8^−/−
[1]; after 24 h at 37 °C
  Fraction remaining intact: ~ 50%
[10]
  Cell death in OCI-AML2 cells: induced cell death in WT but not CARD8^−/−
[2]
  Additional cell death in CARD8 E274R assay (NT degradation): do not trigger as much degradation as MeBs
[3]
  Pyroptosis after dTAG-13 treatment (ternary complex destabilization): induce more pyroptosis after dTAG-13 treatment
[11]
  Rate of lytic cell death by PI uptake in OCI-AML2 cells: caused more rapid lytic cell death

## CC(C)[C@H](N)C(=O)N1CCC[C@H]1B(O)O [VbP, ValboroPro, reference compound]
[7]
  Cell death in N/TERT-1 keratinocytes (human NLRP1 activation): induced cell death
[8]
  Pyroptosis in mouse BMDMs and RAW264.7 cells (rodent NLRP1 activation): induced pyroptosis
[2]
  Additional cell death in CARD8 E274R assay (NT degradation): did not cause substantially more death

## COC(=O)[C@H](CC(C)C)NC(=O)[C@@H](O)[C@H](N)CC(C)C [CQ52, Methyl ((2S,3R)-3-Amino-2-hydroxy-5-methylhexanoyl)-l-leucinate]
[12]
  XPNPEP1 inhibition (in words): very weak PEPD and XPNPEP1 inhibitors
[13]
  Cell death independent of CASP1 in MV4;11 cells (in words): triggered CASP1-independent cell death
[14]
  PEPD inhibition (in words): very weak PEPD and XPNPEP1 inhibitors

## COC(=O)[C@@H](NC(=O)[C@@H]1CCCN1C(=O)[C@@H](O)[C@H](N)CC(C)C)C(C)C [CQ78, Methyl ((2S,3R)-3-Amino-2-hydroxy-5-methylhexanoyl)-l-prolyl-l-valinate]
[11]
  Rate of lytic cell death by PI uptake in OCI-AML2 cells: caused more rapid lytic cell death

## COC(=O)[C@H](Cc1ccccc1)NC(=O)[C@@H](O)[C@H](N)CC(C)C [CQ72, Methyl ((2S,3R)-3-Amino-2-hydroxy-5-methylhexanoyl)-l-phenylalaninate]
[12]
  XPNPEP1 inhibition (in words): very weak PEPD and XPNPEP1 inhibitors
[13]
  Cell death independent of CASP1 in MV4;11 cells (in words): triggered CASP1-independent cell death
[14]
  PEPD inhibition (in words): very weak PEPD and XPNPEP1 inhibitors

## C[C@H](NC(=O)[C@@H]1CCCN1C(=O)[C@@H]1CCCN1C(=O)[C@@H](O)[C@H](N)Cc1ccccc1)C(N)=O [apstatin, reference compound]
[12]; read-out: XPNPEP1 IC50 (μM ± SEM), recombinant XPNPEP1, H-Lys(abz)-Pro-Pro-pNA cleavage, means ± SEM of three biological replicates
  IC50: 18 ± 1.7 µM
[13]; read-out: MV4;11 CASP1^−/− IC50, CTG cell viability after 24 h treatment
  IC50: > 20 µM
[15]
  Cytotoxicity / activity against MV4;11 cells (in words): not cytotoxic at all

## COC(=O)[C@H](CC(C)C)NC(=O)[C@@H](O)[C@H](N)Cc1ccccc1 [MeBs, bestatin methyl ester, reference compound]
[13]
  Cell death independent of CASP1 in MV4;11 cells (in words): CASP1-independent cell death
[2]
  Additional cell death in CARD8 E274R assay (NT degradation): still induce considerably more cell death

## CC(C)C[C@@H](N)[C@H](O)C(=O)N1CCC[C@H]1C(=O)OC(C)(C)C [CQ34, tert-Butyl ((2S,3R)-3-Amino-2-hydroxy-5-methylhexanoyl)-L-pro-linate]
[12]
  XPNPEP1 inhibition (in words): inhibited PEPD and XPNPEP1 similarly
[1]
  Stability in cell culture supernatants (in words): considerably more stable than CQ31 or CQ94
  Time after which completely hydrolyzed: ≤ 8 h
[15]
  Cytotoxicity / activity against MV4;11 cells (in words): slightly more toxic
[14]
  PEPD inhibition (in words): inhibited PEPD and XPNPEP1 similarly
